HTR5A ag – HTR5A agonists in luminescence cell assay, primary screen, counter-screen for OPRM1-OPRD1 heterodimer agonist project, full-deck HTS | cell-based | activation, % at 9.3 µM | actives 0.61% (n = 340,000) | 5-hydroxytryptamine receptor 5A (Homo sapiens), P47898; in the data active = activation mostly above about 9.5%, no sharp cut-off; inactive = mostly below about 7.6%;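 note: 0% = cells with vehicle only and 100% = reference agonist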
Target sequence (P47898 whole entry, looked up): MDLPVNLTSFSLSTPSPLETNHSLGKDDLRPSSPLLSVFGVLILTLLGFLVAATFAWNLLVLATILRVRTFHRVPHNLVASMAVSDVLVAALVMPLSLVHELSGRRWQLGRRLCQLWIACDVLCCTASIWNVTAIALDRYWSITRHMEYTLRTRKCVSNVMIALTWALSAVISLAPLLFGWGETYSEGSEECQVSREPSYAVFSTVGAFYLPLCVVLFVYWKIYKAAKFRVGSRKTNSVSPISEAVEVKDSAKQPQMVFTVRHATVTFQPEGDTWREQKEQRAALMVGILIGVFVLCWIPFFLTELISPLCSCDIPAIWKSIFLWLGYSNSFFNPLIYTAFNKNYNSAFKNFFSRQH
MC4R ag barr – MC4R agonists recruiting beta-arrestin, primary screen, cell-based, luminescence, agonist arm of biased-ligand search; Melanocortin receptor 4 (Homo sapiens), P32245; U2OS MC4R beta-arrestin complementation; percent of melanotan II response, DMSO zero; activation, % at 8.9 µM; actives 0.98% (n = 360,000);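 active = activation above a per-plate cutoff, the mean activation of sample wells on that plate plus 3 SD, cut at about 8% in these data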
Target sequence (P32245 whole entry, looked up): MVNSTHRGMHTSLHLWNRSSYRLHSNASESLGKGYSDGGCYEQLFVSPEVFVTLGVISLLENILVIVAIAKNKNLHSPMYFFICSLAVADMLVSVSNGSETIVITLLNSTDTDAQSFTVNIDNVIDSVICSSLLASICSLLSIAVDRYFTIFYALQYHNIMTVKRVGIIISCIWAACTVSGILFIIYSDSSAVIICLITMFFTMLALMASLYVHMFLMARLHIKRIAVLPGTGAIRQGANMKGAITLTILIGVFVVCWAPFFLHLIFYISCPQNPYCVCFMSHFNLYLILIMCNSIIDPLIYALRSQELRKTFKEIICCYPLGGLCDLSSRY
MOR-DOR ag – agonists of OPRM1-OPRD1 heterodimerization, primary screen, cell-based, luminescence | Mu-type opioid receptor (Homo sapiens) + Delta-type opioid receptor (Homo sapiens), … | cells | activation, % at 9.3 µM | actives 0.3% (n = 340,000) | AID 504326, 2011; in the data active = activation above about 18%;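 note: 0% = vehicle-treated cells and 100% = reference agonist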
MC4R antagonist – MC4R antagonists of cAMP signaling, primary screen, cell-based, TR-FRET, antagonist arm of biased-ligand search. Melanocortin receptor 4 (Homo sapiens), P32245. MC4R-expressing cells, MTII-stimulated cAMP, LANCE TR-FRET. inhibition, % at 6.5 µM. actives 0.48% (n = 360,000). AID 540295, 2011;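 active = inhibition above its plate's cutoff, the mean of tested wells on that plate plus 3 SD, cut at about 29% in these data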;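 note: 0% = Melanotan II alone and 100% = Melanotan II plus saturating MCL0020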
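Test system: U2OS cells stably expressing human melanocortin 4 receptor (MC4R); also added: Melanotan II challenge; compound: 6.5 µM single dose; timing: 30-min compound preincubation, 1-h Melanotan II challenge, 1-h detection, room temperature; signal: Eu-cAMP/anti-cAMP TR-FRET, emission 671 nm; repeats: one well per compound, no replicates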
HTR5A inv ag – HTR5A inverse agonists in luminescence cell assay, primary screen, counter-screen for OPRM1-OPRD1 heterodimer inverse agonist project, full-deck HTS. AID 504634, 2011. inhibition, % at 9.3 µM. HTR5A cell line, inverse agonism. actives 0.083% (n = 340,000); in the data active = inhibition mostly above about 23%, no sharp cut-off; inactive = mostly below about 18%;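 note: 0% = cells with DMSO and 100% = no-cell wells with DMSO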
OPRM1-OPRD1 inv – inverse agonists of MOR-DOR heterodimerization, primary screen, cell-based, luminescence | AID 504357, 2011 | Mu-type opioid receptor (Homo sapiens) + Delta-type opioid receptor (Homo sapiens), … | cell-based MOR-DOR heterodimer luminescence, inverse agonism | inhibition, % at 9.3 µM | actives 0.21% (n = 340,000); in the data active = inhibition above about 22%, passing the limit was not always enough;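 note: 0% = cells with DMSO and 100% = wells without cells with DMSO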
Numbers without * were called inactive; i = inactive; nt = no result shown; ! = repeats disagree. Only some compounds are listed: those with a hit (about 2.4% of all), similar ones and a draw of the others.

SMILES	HTR5A ag	MC4R ag barr	MOR-DOR ag	MC4R antagonist	HTR5A inv ag	OPRM1-OPRD1 inv
CCOC(=O)c1sc(N(Cc2ccccc2)C(=O)COC(=O)c2ccc(O)cc2)nc1C	11.4*	7.0	14.0	10.8	-39.7	-73.8
Cc1cc(C)n(C(=O)/C(C#N)=N\Nc2ccccc2[N+](=O)[O-])n1	7.7	1.9	1.0	2.9	-1.1	-5.5
COc1ccccc1NC(=O)COC(=O)C1=NN(c2ccccc2)C(=O)CC1	4.7	-0.3	-2.1	1.7	-16.8	11.0
O=C(COc1ccccc1)N/N=C/c1ccc(O[C@@H]2O[C@H](CO)[C@@H](O)[C@H](O)[C@H]2O)cc1	12.9*	-1.1	-2.1	-5.9	3.9	10.7
O=C1CC(C(=O)O)S/C(=N\NC(=O)c2ccccc2)N1 (stereo not drawn)	11.9*	-0.1	-1.6	2.2	10.6	9.1
COc1ccc(CNC(=O)CCN2C(=O)c3ccccc3C2=O)cc1OC	2.1	-0.6	-0.3	-4.0	-5.7	2.5
O=C(Nc1nc(-c2cccc3ccccc23)cs1)c1cnccn1	10.1*	6.7	-1.0	5.9	-26.4	5.1
COc1ccc(N(C(=O)CCl)C(C(=O)NC2CCCCC2)c2cccnc2)cc1 (stereo not drawn)	4.4	8.7*	-0.4	-4.2	-11.8	2.5
CCOC(=O)c1c(-c2ccc(-c3ccccc3)cc2)csc1NC(=O)CCN1CCOCC1	10.9*	2.6	0.1	5.9	-28.6	-0.6
COc1ccc(OC)c(-c2csc(N3CCC(c4ccccc4)CC3)n2)c1	0.6	-1.5	-0.7	10.9	-13.0	3.5
Cc1ccc(OCC(O)Cn2c(=N)n(Cc3ccccc3)c3ccccc32)cc1 (stereo not drawn)	11.6*	5.9	2.8	-1.4	4.4	-12.8
Cc1ccccc1NC(=O)NC1CCS(=O)(=O)C1 (stereo not drawn)	3.6	1.0	-0.4	-2.7	-10.2	2.4
CCc1sc(C(=O)NCCCn2ccnc2)cc1Br	10.0*	-2.0	-1.5	4.5	-36.9	7.0
O=C(Nc1ccc(Cl)cn1)c1cccc2ccccc12	-4.1	-1.2	0.6	-18.6	-5.8	-3.0
Cc1cc(C)n2nc(SCC(=O)NC3(C#N)CCCCC3)nc2n1	nt	1.2	nt	-0.4	nt	nt
Cc1nn(Cc2ccc(Cl)cc2)c(=O)n1N(C)c1ncc(C(F)(F)F)cc1Cl	7.9	9.2*	5.4	3.2	-1.8	-31.1
CC1CCC(C(C)C)C(OCC(O)CNC(C)c2ccccc2)C1 (stereo not drawn)	0.8	8.3*	12.4	8.7	-2.1	-56.9
Cc1c(NC(=O)CN2C(=O)NC(C)(c3ccccc3)C2=O)c(=O)n(-c2ccccc2)n1C (stereo not drawn)	0.2	0.0	-0.9	29.4*	-1.5	4.8
CN(C)CCCN(C(=O)CCc1ccccc1)c1nc2ccc(Br)cc2s1	10.7	9.5*	2.1	1.4	-5.1	-11.0
Cc1ccc(C)c(OCCC(=O)OCC(=O)NC2CC2)c1	-2.4	-2.8	-4.0	6.5	5.8	21.0
CN(C)S(=O)(=O)c1ccc(C(=O)OCC(=O)N2CC3(C)CC2CC(C)(C)C3)cc1 (stereo not drawn)	12.7*	1.3	0.6	-2.4	-31.2	-2.3
CCOC(=O)c1c(C)[nH]c(C)c1C(=O)COC(=O)CCc1ccccc1	13.1*	1.4	-1.2	-1.2	-5.0	4.7
CSc1ccccc1NC(=O)CN(C)C(=O)Cn1c(=O)oc2ccccc21	6.6	-2.8	-1.2	-3.8	-18.1	7.6
COc1ccc(C(=O)NC(=S)Nc2nnn(C)n2)cc1	-3.1	-0.7	-6.0	13.1	21.0	27.1
COC(=O)c1cc2c(s1)CS(=O)C2 (stereo not drawn)	12.1*	-1.6	-0.9	7.5	7.0	4.8
SMILES	HTR5A ag	MC4R ag barr	MOR-DOR ag	MC4R antagonist	HTR5A inv ag	OPRM1-OPRD1 inv
Cc1ccc(C2Nc3ccccc3NC3=C2C(=O)CC(C)(C)C3)c(O)c1 (stereo not drawn)	1.0	0.0	-1.5	11.3	-3.8	7.3
O=C1COc2ccccc2N1Cc1ccc(Cl)cc1	-1.4	-1.3	-1.2	5.5	5.2	5.5
Nc1nonc1-n1nnc(C(=O)N/N=C/c2ccccn2)c1CNc1ccccc1	-2.8	-2.7	-0.7	3.6	-7.0	3.3
Cc1ccc(C)n1-c1sc2c(c1C#N)CCC(C)C2 (stereo not drawn)	12.6*	1.5	9.3	-3.5	0.6	-49.0
Cc1cc(C)n(C(=O)/C(C#N)=N/Nc2cc(Cl)cc(Cl)c2)n1	10.5*	-1.5	5.7	5.3	9.0	-30.0
COc1ccccc1NCC(=O)c1ccc(Cl)cc1	-0.2	-1.4	-3.0	11.9	0.8	16.9
CC[C@@H](C(=O)[C@@H](C)[C@@H](O)[C@H](C)CCc1ccc(C)c(O)c1C(=O)O)[C@H]1O[C@](CC)([C@H]2CC[C@](O)(CC)[C@H](C)O2)C[C@@H]1C	40.1*	88.5*	102.0*	6.1	-143.2	i
COc1ccc(S(=O)(=O)NC(=O)C2(C)CCN2C(=O)c2cccc(F)c2)cc1 (stereo not drawn)	nt	-1.6	nt	4.8	nt	nt
COc1cc(C(=O)ON=C2C3CC4CC(C3)CC2C4)cc(OC)c1OC	11.9*	-1.6	10.2	7.3	-42.5	-47.8
CC(C)c1ccc(-n2cccc2/C=C2/C(=N)N3C=CSC3=NC2=O)cc1	5.2	-0.4	1.9	9.0	6.5	-10.2
O=C(Cn1cnc2cc([N+](=O)[O-])ccc2c1=O)NCc1ccccc1	-0.6	-0.6	6.0	5.5	1.6	-29.2
c1ccc(NN=C2c3ccccc3-c3ccccc32)cc1	-3.3	0.4	2.9	3.5	11.8	-15.1
Cc1cc(NC(=O)c2c(C)noc2C)no1	2.1	0.5	-0.2	10.2	11.7	1.2
Cc1cc(C)cc(NC(=S)N2CCC(c3nc4ccccc4s3)CC2)c1	3.5	8.5*	3.5	-3.5	7.2	-20.7
CC(C)(C)OC(=O)NCc1ccc(CNC(=O)c2[nH]cnc2C(=O)Nc2ccccc2F)cc1	nt	9.3*	nt	-1.3	nt	nt
CN(C)c1ccc(C=c2c3ccccc3n3c2c2ccccc2[n+]3C)cc1	4.6	13.8*	7.2	4.1	-17.6	-35.1
Cc1noc(C)c1COc1ccc(C(=O)OCC(=O)N2CC3(C)CC2CC(C)(C)C3)cc1 (stereo not drawn)	-1.5	2.0	0.3	17.6	-31.1	-2.1
CCOc1ccc(NC(=O)Cn2nnc(C(=O)NCc3ccc4c(c3)OCO4)c2N)cc1	13.3*	1.5	8.8	-2.0	-28.3	-45.1
O=C(Nc1ccccc1F)c1nc[nH]c1C(=O)NCc1ccccc1	nt	2.0	nt	-0.8	nt	nt

Assay outcomes: PubChem, The Scripps Research Institute Molecular Screening Center
